For one compound, IC50, inhibition and CI results are on record in ChEMBL document CHEMBL4145462, “Nitrogen-containing ecdysteroid derivatives vs. multi-drug resistance in cancer: Preparation and antitumor activity of oximes, oxime ethers and a lactam” (Eur J Med Chem, 2018).

The term IC50 denotes the concentration needed to halve the response being measured. The term inhibition denotes the drop in the measured response relative to a control, in per cent.

T1 sequence (P08183 whole entry): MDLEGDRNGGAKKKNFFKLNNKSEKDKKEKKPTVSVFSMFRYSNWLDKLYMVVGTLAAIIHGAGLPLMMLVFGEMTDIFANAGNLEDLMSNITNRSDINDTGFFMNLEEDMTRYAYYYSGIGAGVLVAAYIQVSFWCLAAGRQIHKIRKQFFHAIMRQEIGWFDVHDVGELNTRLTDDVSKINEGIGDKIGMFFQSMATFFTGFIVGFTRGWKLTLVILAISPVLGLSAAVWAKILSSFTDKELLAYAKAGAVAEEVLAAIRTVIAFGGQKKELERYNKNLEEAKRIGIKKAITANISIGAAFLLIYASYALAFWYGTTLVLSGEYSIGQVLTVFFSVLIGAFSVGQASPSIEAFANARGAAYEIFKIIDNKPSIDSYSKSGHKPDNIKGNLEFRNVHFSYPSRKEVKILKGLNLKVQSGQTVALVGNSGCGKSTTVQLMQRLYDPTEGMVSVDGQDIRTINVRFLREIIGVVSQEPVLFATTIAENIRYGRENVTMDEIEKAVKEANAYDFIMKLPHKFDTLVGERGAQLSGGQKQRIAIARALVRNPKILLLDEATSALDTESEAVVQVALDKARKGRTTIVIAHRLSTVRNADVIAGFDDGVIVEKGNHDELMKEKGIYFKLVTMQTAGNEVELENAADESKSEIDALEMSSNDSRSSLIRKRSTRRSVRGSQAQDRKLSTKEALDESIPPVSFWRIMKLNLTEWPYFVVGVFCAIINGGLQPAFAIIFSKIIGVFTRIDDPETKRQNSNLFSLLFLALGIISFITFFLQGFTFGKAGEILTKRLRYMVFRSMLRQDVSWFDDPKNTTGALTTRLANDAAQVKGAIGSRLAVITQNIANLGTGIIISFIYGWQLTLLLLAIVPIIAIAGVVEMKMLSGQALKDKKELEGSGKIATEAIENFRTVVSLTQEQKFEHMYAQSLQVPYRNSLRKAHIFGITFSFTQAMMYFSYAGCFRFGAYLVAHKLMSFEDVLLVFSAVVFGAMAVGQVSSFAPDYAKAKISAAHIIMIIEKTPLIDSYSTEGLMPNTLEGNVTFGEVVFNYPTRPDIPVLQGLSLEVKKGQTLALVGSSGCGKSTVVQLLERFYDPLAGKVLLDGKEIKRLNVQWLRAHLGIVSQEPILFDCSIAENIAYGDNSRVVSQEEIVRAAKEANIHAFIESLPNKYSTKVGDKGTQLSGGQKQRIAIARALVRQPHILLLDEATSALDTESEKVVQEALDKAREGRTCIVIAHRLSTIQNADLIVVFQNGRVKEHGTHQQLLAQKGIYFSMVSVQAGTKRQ

The first series relates to HeLa. As to the kind of experiment: Antiproliferative activity against human HeLa cells after 72 hrs by MTT assay. It is filed as functional, cell-based.
Conditions: not given
The method, boiled down:
(§1)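 Cells grown in MEM with 10% FCS, 1% non-essential amino acids and 1% penicillin-streptomycin. Seeded at 5000 cells/well, exposed to 0.1–30.0 µM compound for 72 h. MTT (5 mg/ml solution) was then added for 4 h, formazan dissolved in DMSO, and absorbance read at 545 nm. Cisplatin served as positive control. IC50 came from sigmoidal dose–response fits (log inhibitor vs normalized response, variable slope).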
As for `CCO/N=C1\C=C2[C@H](CC[C@]3(C)[C@@H]([C@@]4(C)OC(C)(C)O[C@@H]4CCC(C)(C)O)CC[C@@]23O)[C@@]2(C)C[C@@H]3OC(C)(C)O[C@@H]3C[C@@H]12`, the IC50 is > 30 µM.

Another series has as its system SiHa. As to the kind of experiment: Antiproliferative activity against human SiHa cells after 72 hrs by MTT assay. It is filed as functional, cell-based.
Conditions: not given
In a few lines: as §1
In general terms: Tetrazolium dyes change colour on reduction, which living cells bring about.
With `CCO/N=C1\C=C2[C@H](CC[C@]3(C)[C@@H]([C@@]4(C)OC(C)(C)O[C@@H]4CCC(C)(C)O)CC[C@@]23O)[C@@]2(C)C[C@@H]3OC(C)(C)O[C@@H]3C[C@@H]12`, the IC50 was > 30 µM.

A further series relates to MDA-MB-231. As to the kind of experiment: Antiproliferative activity against human MDA-MB-231 cells after 72 hrs by MTT assay. As to conditions: MDA-MB-231, 72 h. The format is functional, cell-based. In a few lines: as §1
Turning to `CCO/N=C1\C=C2[C@H](CC[C@]3(C)[C@@H]([C@@]4(C)OC(C)(C)O[C@@H]4CCC(C)(C)O)CC[C@@]23O)[C@@]2(C)C[C@@H]3OC(C)(C)O[C@@H]3C[C@@H]12`, the IC50 was > 30 µM.

A further series relates to MCF7. As to the kind of experiment: Antiproliferative activity against human MCF7 cells after 72 hrs by MTT assay. It is filed as functional, cell-based. As to conditions: MCF7, 72 h. In a few lines:
as §1
In turn, `CCO/N=C1\C=C2[C@H](CC[C@]3(C)[C@@H]([C@@]4(C)OC(C)(C)O[C@@H]4CCC(C)(C)O)CC[C@@]23O)[C@@]2(C)C[C@@H]3OC(C)(C)O[C@@H]3C[C@@H]12` showed an IC50 of 22.6 µM.

Tested on in the next series: not listed separately
As to the kind of experiment: Cytotoxicity against mouse L5178 cells after 48 hrs by MTT assay. The format is functional, cell-based. As to conditions: L5178, 48 h. In a few lines: (§2)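 Parental mouse lymphoma L5178 and the MDR line made by pHa MDR1/A retrovirus transfection, selected with 60 µg/L colchicine. Grown in McCoy's 5A with horse serum at 37°C, 5% CO2. 5 x 10^4 cells/well, serial compound dilutions, 48 h. MTT added to 0.5 mg/mL final for 4 h, then 10% SDS in 0.01 M HCl overnight, OD read at 540 and 630 nm. IC50 taken as median cytotoxic activity (Dm) from control lanes of checkerboard plates, n=2.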
Consider `CCO/N=C1\C=C2[C@H](CC[C@]3(C)[C@@H]([C@@]4(C)OC(C)(C)O[C@@H]4CCC(C)(C)O)CC[C@@]23O)[C@@]2(C)C[C@@H]3OC(C)(C)O[C@@H]3C[C@@H]12`, for which the IC50 came to 35 µM.

Tested on in another series: not listed separately
As to the kind of experiment: Cytotoxicity against mouse L5178 cells expressing human ABCB1 after 48 hrs by MTT assay. The format is functional, cell-based. As to conditions: L5178, 48 h. The method, boiled down: as §2
Consider `CCO/N=C1\C=C2[C@H](CC[C@]3(C)[C@@H]([C@@]4(C)OC(C)(C)O[C@@H]4CCC(C)(C)O)CC[C@@]23O)[C@@]2(C)C[C@@H]3OC(C)(C)O[C@@H]3C[C@@H]12`, for which the IC50 was 47 µM.

For another series, the target named is T1, ABCB1 (P-glycoprotein) (Homo sapiens, UniProt P08183). As to the kind of experiment: Inhibition of human ABCB1 expressed in mouse L5178 cells assessed as increase in rhodamine-123 accumulation at 2 uM after 10 mins by flow cytometric analysis relative to control. The format is cell-based. The following applies: mouse L5178 cells expressing human ABCB1, probe rhodamine-123. The method, boiled down:
(§3)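 Cells at 2 × 10^6/mL were preincubated 10 min with compound. Rhodamine 123 then added to 5.2 µM final, 20 min at 37 °C. Cells washed twice in PBS, resuspended and read by flow cytometry. Percent inhibition was scaled between MDR-cell accumulation (0%) and parental L5178 accumulation (100%). Controls: 100 nM tariquidar (positive) and 2% DMSO (negative).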
`CCO/N=C1\C=C2[C@H](CC[C@]3(C)[C@@H]([C@@]4(C)OC(C)(C)O[C@@H]4CCC(C)(C)O)CC[C@@]23O)[C@@]2(C)C[C@@H]3OC(C)(C)O[C@@H]3C[C@@H]12`: the inhibition at 10 min, 2 µM was determined as 17.5%.

A further series deals with T1, ABCB1 (P-glycoprotein). As to the kind of experiment: Inhibition of human ABCB1 expressed in mouse L5178 cells assessed as increase in rhodamine-123 accumulation at 20 uM after 10 mins by flow cytometric analysis relative to control. It is filed as cell-based. The following applies: mouse L5178 cells expressing human ABCB1, probe rhodamine-123. In a few lines:
as §3
For orientation: In flow cytometry, cells or beads pass a laser one at a time.
Consider `CCO/N=C1\C=C2[C@H](CC[C@]3(C)[C@@H]([C@@]4(C)OC(C)(C)O[C@@H]4CCC(C)(C)O)CC[C@@]23O)[C@@]2(C)C[C@@H]3OC(C)(C)O[C@@H]3C[C@@H]12`, for which the inhibition at 10 min, 20 µM turned out to be 78.8%.

Tested on in a further series: not listed separately
As to the kind of experiment: Synergistic cytotoxicity against mouse L5178 cells assessed as combination index at ED50 using 150:1 test compound to doxorubicin ratio after 48 hrs by MTT-based checkerboard microplate method. The format is functional.
Conditions: not given
The method, boiled down: (§4)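 Checkerboard microplate combinations of compound with doxorubicin at constant molar ratios. 5 × 10^4 cells/well in McCoy's 5A, 48 h at 37°C, 5% CO2. MTT added to 0.5 mg/mL final for 4 h, SDS/HCl overnight, OD read at 540 and 630 nm. Combination indices derived per ratio for 50%, 75% and 90% growth inhibition by median-effect analysis.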
On to `CCO/N=C1\C=C2[C@H](CC[C@]3(C)[C@@H]([C@@]4(C)OC(C)(C)O[C@@H]4CCC(C)(C)O)CC[C@@]23O)[C@@]2(C)C[C@@H]3OC(C)(C)O[C@@H]3C[C@@H]12`, for which the CI was determined as 0.17.

Tested on in a further series: not listed separately
As to the kind of experiment: Synergistic cytotoxicity against mouse L5178 cells expressing human ABCB1 assessed as combination index at ED50 using 15:1 test compound to doxorubicin ratio after 48 hrs by MTT-based checkerboard microplate method. It is filed as functional.
Conditions: not given
The method, boiled down:
as §4
For the compound `CCO/N=C1\C=C2[C@H](CC[C@]3(C)[C@@H]([C@@]4(C)OC(C)(C)O[C@@H]4CCC(C)(C)O)CC[C@@]23O)[C@@]2(C)C[C@@H]3OC(C)(C)O[C@@H]3C[C@@H]12`, the CI was 0.57.

Tested on in another series: not listed separately
As to the kind of experiment: Synergistic cytotoxicity against mouse L5178 cells assessed as combination index at ED75 using 150:1 test compound to doxorubicin ratio after 48 hrs by MTT-based checkerboard microplate method. It is filed as functional.
Conditions: not given
In a few lines:
as §4
`CCO/N=C1\C=C2[C@H](CC[C@]3(C)[C@@H]([C@@]4(C)OC(C)(C)O[C@@H]4CCC(C)(C)O)CC[C@@]23O)[C@@]2(C)C[C@@H]3OC(C)(C)O[C@@H]3C[C@@H]12`: the CI is listed as 0.8.

Tested on in a further series: not listed separately
As to the kind of experiment: Synergistic cytotoxicity against mouse L5178 cells assessed as combination index at ED90 using 150:1 test compound to doxorubicin ratio after 48 hrs by MTT-based checkerboard microplate method. It is filed as functional.
Conditions: not given
The method, boiled down:
as §4
In the case of `CCO/N=C1\C=C2[C@H](CC[C@]3(C)[C@@H]([C@@]4(C)OC(C)(C)O[C@@H]4CCC(C)(C)O)CC[C@@]23O)[C@@]2(C)C[C@@H]3OC(C)(C)O[C@@H]3C[C@@H]12`, the CI stood at 1.1.

Tested on in a further series: not listed separately
As to the kind of experiment: Synergistic cytotoxicity against mouse L5178 cells expressing human ABCB1 assessed as combination index at ED75 using 15:1 test compound to doxorubicin ratio after 48 hrs by MTT-based checkerboard microplate method. It is filed as functional.
Conditions: not given
In a few lines: as §4
As for `CCO/N=C1\C=C2[C@H](CC[C@]3(C)[C@@H]([C@@]4(C)OC(C)(C)O[C@@H]4CCC(C)(C)O)CC[C@@]23O)[C@@]2(C)C[C@@H]3OC(C)(C)O[C@@H]3C[C@@H]12`, the CI is given as 0.16.

Tested on in another series: not listed separately
As to the kind of experiment: Synergistic cytotoxicity against mouse L5178 cells expressing human ABCB1 assessed as combination index at ED90 using 15:1 test compound to doxorubicin ratio after 48 hrs by MTT-based checkerboard microplate method. The format is functional.
Conditions: not given
The method, boiled down:
as §4
Turning to `CCO/N=C1\C=C2[C@H](CC[C@]3(C)[C@@H]([C@@]4(C)OC(C)(C)O[C@@H]4CCC(C)(C)O)CC[C@@]23O)[C@@]2(C)C[C@@H]3OC(C)(C)O[C@@H]3C[C@@H]12`, the CI came out at 0.15.

Tested on in the next series: not listed separately
As to the kind of experiment: Synergistic cytotoxicity against mouse L5178 cells expressing human ABCB1 assessed as combination index at ED50 using 30:1 test compound to doxorubicin ratio after 48 hrs by MTT-based checkerboard microplate method. It is filed as functional.
Conditions: not given
The method, boiled down: as §4
Regarding `CCO/N=C1\C=C2[C@H](CC[C@]3(C)[C@@H]([C@@]4(C)OC(C)(C)O[C@@H]4CCC(C)(C)O)CC[C@@]23O)[C@@]2(C)C[C@@H]3OC(C)(C)O[C@@H]3C[C@@H]12`, the CI came to 0.2.

Tested on in another series: not listed separately
As to the kind of experiment: Synergistic cytotoxicity against mouse L5178 cells expressing human ABCB1 assessed as combination index at ED75 using 30:1 test compound to doxorubicin ratio after 48 hrs by MTT-based checkerboard microplate method. The format is functional.
Conditions: not given
In a few lines: as §4
Regarding `CCO/N=C1\C=C2[C@H](CC[C@]3(C)[C@@H]([C@@]4(C)OC(C)(C)O[C@@H]4CCC(C)(C)O)CC[C@@]23O)[C@@]2(C)C[C@@H]3OC(C)(C)O[C@@H]3C[C@@H]12`, the CI came to 0.23.

Tested on in the next series: not listed separately
As to the kind of experiment: Synergistic cytotoxicity against mouse L5178 cells expressing human ABCB1 assessed as combination index at ED90 using 30:1 test compound to doxorubicin ratio after 48 hrs by MTT-based checkerboard microplate method. The format is functional.
Conditions: not given
The method, boiled down:
as §4
In the case of `CCO/N=C1\C=C2[C@H](CC[C@]3(C)[C@@H]([C@@]4(C)OC(C)(C)O[C@@H]4CCC(C)(C)O)CC[C@@]23O)[C@@]2(C)C[C@@H]3OC(C)(C)O[C@@H]3C[C@@H]12`, the CI is listed as 0.26.
